Experimental data: ChEMBL document CHEMBL5120843, “Structure and Antimicrobial Activity of Rare Lactone Lipids from the Sooty Mold (Scorias spongiosa)” (J Nat Prod, 2022)
Values after ≈ are worked out from the molar mass of the structure shown.

How the values were obtained:
Pichia kudriavzevii [1] = test: Antifungal activity against Candida krusei ATCC 6258 incubated for 46 to 50 hrs by CLSI protocol based assay; assay type: functional, organism-based
Cryptococcus neoformans [2] = test: Antifungal activity against Cryptococcus neoformans ATCC 90113 incubated for 70 to 74 hrs by CLSI protocol based assay; assay type: functional, organism-based
Cryptococcus neoformans [3] = test: Antifungal activity against Cryptococcus neoformans ATCC 90113 assessed as minimum inhibitory concentration incubated for 70 to 74 hrs by CLSI protocol based assay; assay type: functional; conditions: time 70-74 hrs
Outline: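 Cryptococcus neoformans in Sabouraud dextrose broth at final 1.5 × 10^3, serially diluted samples in duplicate, final concentration 1/100th of stock. Read at 530 nm before and after 35 °C for 70–74 h. MIC is the lowest test concentration with no detectable growth.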

Cryptococcus neoformans [4] = test: Antifungal activity against Cryptococcus neoformans ATCC 90113 assessed as minimum fungicidal concentration incubated for 70 to 74 hrs by CLSI protocol based assay; assay type: functional; conditions: time 70-74 hrs
Outline: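 From clear wells of the Cryptococcus broth assay (Sabouraud dextrose, 35 °C, 70–74 h), 5 μL transferred to fresh medium and reincubated under the same conditions. MFC is the lowest concentration that kills the organism.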

Staphylococcus aureus [5] = test: Antibacterial activity against Staphylococcus aureus ATCC 29213 incubated for 16 to 20 hrs by CLSI protocol based assay; assay type: functional, organism-based
Staphylococcus aureus [6] = test: Antibacterial activity against Staphylococcus aureus ATCC 29213 assessed as minimum inhibitory concentration incubated for 16 to 20 hrs by CLSI protocol based assay; assay type: functional; conditions: time 16-20 hrs
Staphylococcus aureus [7] = test: Antibacterial activity against Staphylococcus aureus ATCC 29213 assessed as minimum bactericidal concentration incubated for 16 to 20 hrs by CLSI protocol based assay; assay type: functional; conditions: time 16-20 hrs
Staphylococcus aureus [8] = test: Antibacterial activity against methicillin-resistant Staphylococcus aureus ATCC 33591 incubated for 16 to 20 hrs by CLSI protocol based assay; assay type: functional, organism-based
Staphylococcus aureus [9] = test: Antibacterial activity against methicillin-resistant Staphylococcus aureus ATCC 33591 assessed as minimum inhibitory concentration incubated for 16 to 20 hrs by CLSI protocol based assay; assay type: functional; conditions: time 16-20 hrs
Staphylococcus aureus [10] = test: Antibacterial activity against methicillin-resistant Staphylococcus aureus ATCC 33591 assessed as minimum bactericidal concentration incubated for 16 to 20 hrs by CLSI protocol based assay; assay type: functional; conditions: time 16-20 hrs
Cryptococcus neoformans [11] = test: Synergistic antifungal activity against Cryptococcus neoformans H99 assessed as […] at 2 ug/ml incubated for 72 hrs by CLSI protocol based checkerboard assay; assay type: functional; conditions: dose 2 µg/ml
Outline: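 Checkerboard per CLSI. Overnight C. neoformans H99 culture diluted in RPMI 1640 with MOPS, pH 7.0, to final 1.0 × 10^4 CFU/mL. […] Single-agent, solvent and media controls included. OD 490 nm read before and after 30 °C for 72 h, normalized to solvent control. FIC ≤ 0.5 scored as synergy.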

Cryptococcus neoformans [12] = test: Synergistic antifungal activity against Cryptococcus neoformans H99 assessed as fold increase in amphotericin fungicidal activity at 2 ug/ml incubated for 48 hrs by CLSI protocol based yeast peptone dextrose agar plate method; assay type: functional; conditions: dose 2 µg/ml
Outline: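 Fungicidal read-out from the H99 checkerboard (RPMI/MOPS pH 7.0, 1.0 × 10^4 CFU/mL, 30 °C, 72 h). Plate shaken, then 2 μL from each well spotted on YPD agar and incubated at 30 °C for 48 h.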

Candida albicans = test: Antifungal activity against Candida albicans ATCC 90028 incubated for 46 to 50 hrs by CLSI protocol based assay; assay type: functional, organism-based
Nakaseomyces glabratus [13] = test: Antifungal activity against Candida glabrata ATCC 90030 incubated for 46 to 50 hrs by CLSI protocol based assay; assay type: functional, organism-based
Nakaseomyces glabratus [14] = test: Antifungal activity against Candida glabrata ATCC 90030 assessed as minimum inhibitory concentration incubated for 46 to 50 hrs by CLSI protocol based assay; assay type: functional; conditions: time 46-50 hrs
Outline: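 Candida strains in RPMI 1640/0.2% dextrose/0.03% glutamine/MOPS, pH 6.0. Inoculum 1.5 × 10^3, samples serially diluted from DMSO stocks, duplicate wells, final concentration 1/100th of stock. Read at 530 nm before and after 35 °C for 46–50 h. MIC taken as lowest test concentration with no detectable growth.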

Nakaseomyces glabratus [15] = test: Antifungal activity against Candida glabrata ATCC 90030 assessed as minimum fungicidal concentration incubated for 46 to 50 hrs by CLSI protocol based assay; assay type: functional; conditions: time 46-50 hrs
Outline: (§1)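 After the Candida broth microdilution (RPMI/MOPS pH 6.0, 35 °C, 46–50 h), 5 μL from each clear well moved to fresh medium and incubated again under the same conditions. MFC defined as the lowest test concentration that kills the organism.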

Pichia kudriavzevii [16] = test: Antifungal activity against Candida krusei ATCC 6258 assessed as minimum inhibitory concentration incubated for 46 to 50 hrs by CLSI protocol based assay; assay type: functional; conditions: time 46-50 hrs
Outline: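 Inoculum 1.5 × 10^3, samples serially diluted from DMSO stocks, duplicate wells, final concentration 1/100th of stock. Read at 530 nm before and after 35 °C for 46–50 h. MIC taken as lowest test concentration with no detectable growth.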

Pichia kudriavzevii [17] = test: Antifungal activity against Candida krusei ATCC 6258 assessed as minimum fungicidal concentration incubated for 46 to 50 hrs by CLSI protocol based assay; assay type: functional; conditions: time 46-50 hrs; outline: as §1
Cryptococcus neoformans [18] = test: Synergistic antifungal activity against Cryptococcus neoformans H99 assessed as fractional inhibitory concentration incubated for 72 hrs by CLSI protocol based checkerboard assay; assay type: functional
Outline: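 Checkerboard in RPMI 1640 buffered with MOPS pH 7.0. Final inoculum 1.0 × 10^4 CFU/mL from an overnight H99 culture. […] OD490 read before and after 72 h at 30 °C, normalized to solvent control. FIC ≤0.5 taken as synergy.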

CCCCCCCCCCCC[C@]1(C)C=C/C(=C2/C(=O)O[C@@H](CC(=O)OC)C2=O)O1 was tested, and the IC50 (Pichia kudriavzevii [1]) was 20 µg/mL (≈ 47.6 µM), the IC50 (Cryptococcus neoformans [2]) was 0.63 µg/mL (≈ 1.5 µM) and the MIC (Cryptococcus neoformans [3]) was 1.25 µg/mL (≈ 2.97 µM). For the same molecule, the MFC (Cryptococcus neoformans [4]) was 1.25 µg/mL (≈ 2.97 µM), the IC50 (Staphylococcus aureus [5]) was 1.08 µg/mL (≈ 2.57 µM) and the MIC (Staphylococcus aureus [6]) was 2.5 µg/mL (≈ 5.94 µM). It also gave an MBC (Staphylococcus aureus [7]) of 10 µg/mL (≈ 23.8 µM), an IC50 (Staphylococcus aureus [8]) of 0.71 µg/mL (≈ 1.69 µM) and an MIC (Staphylococcus aureus [9]) of 1.25 µg/mL (≈ 2.97 µM). For the same molecule, the MBC (Staphylococcus aureus [10]) was 5 µg/mL (≈ 11.9 µM), the “fold change (FC)” value (Cryptococcus neoformans [11]) was 16 and the “fold change (FC)” value (Cryptococcus neoformans [12]) was 8.

For CCCCCCCCCCCC[C@]1(C)C=C/C(=C2/C(=O)O[C@@H](CC(=O)O)C2=O)O1, the IC50 (Candida albicans) was 15.3 µg/mL (≈ 37.6 µM), the IC50 (Nakaseomyces glabratus [13]) was 2.85 µg/mL (≈ 7.01 µM) and the MIC (Nakaseomyces glabratus [14]) was 10 µg/mL (≈ 24.6 µM). It also gave an MFC (Nakaseomyces glabratus [15]) of 10 µg/mL (≈ 24.6 µM), an IC50 (Pichia kudriavzevii [1]) of 6.31 µg/mL (≈ 15.5 µM) and an MIC (Pichia kudriavzevii [16]) of 10 µg/mL (≈ 24.6 µM). For the same molecule, the MFC (Pichia kudriavzevii [17]) was 10 µg/mL (≈ 24.6 µM), the IC50 (Cryptococcus neoformans [2]) was 0.37 µg/mL (≈ 0.91 µM) and the MIC (Cryptococcus neoformans [3]) was 0.63 µg/mL (≈ 1.55 µM). It also gave an MFC (Cryptococcus neoformans [4]) of 0.63 µg/mL (≈ 1.55 µM), an IC50 (Staphylococcus aureus [5]) of 0.44 µg/mL (≈ 1.08 µM) and an MIC (Staphylococcus aureus [6]) of 1.25 µg/mL (≈ 3.07 µM). The MBC (Staphylococcus aureus [7]) was 20 µg/mL (≈ 49.2 µM), the IC50 (Staphylococcus aureus [8]) was 0.39 µg/mL (≈ 0.959 µM) and the MIC (Staphylococcus aureus [9]) was 0.63 µg/mL (≈ 1.55 µM). It also gave an MBC (Staphylococcus aureus [10]) of 10 µg/mL (≈ 24.6 µM).

For C[C@@H]1[C@H](O)[C@@H](C)/C=C/C=C/C=C/C=C/C=C/C=C/C=C/[C@H](O[C@@H]2O[C@H](C)[C@@H](O)[C@H](N)[C@@H]2O)C[C@@H]2O[C@](O)(C[C@@H](O)C[C@@H](O)[C@H](O)CC[C@@H](O)C[C@@H](O)CC(=O)O[C@H]1C)C[C@H](O)[C@H]2C(=O)O [AMPHOTERICIN B], the IC50 (Candida albicans) was 0.14 µg/mL (≈ 0.152 µM), the IC50 (Nakaseomyces glabratus [13]) was 0.21 µg/mL (≈ 0.227 µM) and the MIC (Nakaseomyces glabratus [14]) was 0.63 µg/mL (≈ 0.682 µM). For the same molecule, the MFC (Nakaseomyces glabratus [15]) was 0.63 µg/mL (≈ 0.682 µM), the IC50 (Pichia kudriavzevii [1]) was 0.74 µg/mL (≈ 0.801 µM) and the IC50 (Cryptococcus neoformans [2]) was 0.35 µg/mL (≈ 0.379 µM). It also gave an MIC (Cryptococcus neoformans [3]) of 0.63 µg/mL (≈ 0.682 µM), an MFC (Cryptococcus neoformans [4]) of 0.63 µg/mL (≈ 0.682 µM) and an FIC (Cryptococcus neoformans [18]) of 0.3.
